Results published in ChEMBL document CHEMBL1932986, “Synthesis and in vitro antimycobacterial activity of compounds derived from (R)- and (S)-2-amino-1-butanol - The crucial role of the configuration” (Eur J Med Chem, 2012).
Values after ≈ are worked out from the molar mass of the structure shown. Active and inactive are the calls of the source. The rule behind the calls is not given here.

Columns and labels:
Bacillus [1] = experiment: Antibacterial activity against Bacillus idosus B 241 at 50 mg/ml after 24 hrs by agar diffusion test; format: functional; details: B 241, 24 h, read-out: DIZ
Summary of the method: (§1)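 Agar diffusion: wells in agar filled with […] DMSO solution of compound at various concentrations; diameter of clear zone around application point measured. Bacteria grown 24 h at 37 °C on nutrient agar. Compounds first screened at 50 mg/ml; those active then tested at lower concentrations. Bracketed value = lowest concentration (mg/ml) giving zone >11 mm, reported only if activity retained at ≤1.25 mg/ml.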

Saccharomyces cerevisiae [2] = experiment: Antifungal activity against Saccharomyces cerevisiae ATCC 9763 assessed as concentration required to produce >11 mm of zone of inhibition after 72 hrs by agar diffusion test; format: functional
Summary of the method: (§2)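 Agar diffusion: yeasts grown on yeast peptone dextrose agar and fungi on potato dextrose agar. Wells are filled with […] of compound solution in DMSO at various concentrations, and the clear-zone diameter is measured. Bracketed values give the lowest concentration (mg/ml) that produces a zone >11 mm. A first screen is run at 50 mg/ml.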

Penicillium chrysogenum [3] = experiment: Antifungal activity against Penicillium chrysogenum CECT 2802 at 2 mg/ml after 72 hrs by agar diffusion test; format: functional, organism-based; summary of the method: as §2
Candida tropicalis [4] = experiment: Antifungal activity against Candida tropicalis ATCC 20336 at 50 mg/ml after 72 hrs by agar diffusion test; format: functional; details: ATCC 20336, 72 h, read-out: DIZ; summary of the method: as §2
Penicillium chrysogenum [5] = experiment: Antifungal activity against Penicillium chrysogenum CECT 2802 assessed as concentration required to produce >11 mm of zone of inhibition after 72 hrs by agar diffusion test; format: functional; summary of the method: as §2
Staphylococcus aureus [6] = experiment: Antibacterial activity against Staphylococcus aureus NRRL B 313 assessed as concentration required to produce >11 mm of zone of inhibition after 24 hrs by agar diffusion test; format: functional
Summary of the method: (§3)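 Agar diffusion: bacteria grown 24 h at 37 °C on nutrient agar. Wells in the agar are filled with […] of compound solution in DMSO at various concentrations. The diameter of the clear zone around the application point is measured. Bracketed values give the lowest concentration (mg/ml) that produces a zone >11 mm. A first screen is run at 50 mg/ml.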

Bacillus subtilis [7] = experiment: Antibacterial activity against Bacillus subtilis ATCC 6633 at 50 mg/ml after 24 hrs by agar diffusion test; format: functional; details: ATCC 6633, 24 h, read-out: DIZ; summary of the method: as §1
Priestia megaterium [8] = experiment: Antibacterial activity against Bacillus megaterium NRRL 1353895 assessed as concentration required to produce >11 mm of zone of inhibition after 24 hrs by agar diffusion test; format: functional; summary of the method: as §1
Bacillus cereus [9] = experiment: Antibacterial activity against Bacillus cereus ATCC 11778 assessed as concentration required to produce >11 mm of zone of inhibition after 24 hrs by agar diffusion test; format: functional; summary of the method: as §1
Candida tropicalis [10] = experiment: Antifungal activity against Candida tropicalis ATCC 20336 at 2 mg/ml after 72 hrs by agar diffusion test; format: functional, organism-based; summary of the method: as §2
Bacillus subtilis [11] = experiment: Antibacterial activity against Bacillus subtilis ATCC 6633 assessed as concentration required to produce >11 mm of zone of inhibition after 24 hrs by agar diffusion test; format: functional; summary of the method: as §1
Saccharomyces cerevisiae [12] = experiment: Antifungal activity against Saccharomyces cerevisiae ATCC 9763 at 2 mg/ml after 72 hrs by agar diffusion test; format: functional, organism-based; summary of the method: as §2
Micrococcus luteus [13] = experiment: Antibacterial activity against Sarcina lutea ATCC 9341 assessed as concentration required to produce >11 mm of zone of inhibition after 24 hrs by agar diffusion test; format: functional; summary of the method: as §1
Bacillus subtilis [14] = experiment: Antibacterial activity against Bacillus subtilis ATCC 6633 at 2 mg/ml after 24 hrs by agar diffusion test; format: functional, organism-based; summary of the method: as §1
Staphylococcus aureus [15] = experiment: Antibacterial activity against Staphylococcus aureus NRRL B 313 at 2 mg/ml after 24 hrs by agar diffusion test; format: functional, organism-based; summary of the method: as §3
Priestia megaterium [16] = experiment: Antibacterial activity against Bacillus megaterium NRRL 1353895 at 50 mg/ml after 24 hrs by agar diffusion test; format: functional; details: NRRL 1353895, 24 h, read-out: DIZ; summary of the method: as §1
Acinetobacter johnsonii [17] = experiment: Antibacterial activity against Acinetobacter johnsonii ATCC 17909 at 50 mg/ml after 24 hrs by agar diffusion test; format: functional; details: ATCC 17909, 24 h, read-out: DIZ; summary of the method: as §1
Penicillium chrysogenum [18] = experiment: Antifungal activity against Penicillium chrysogenum CECT 2802 at 50 mg/ml after 72 hrs by agar diffusion test; format: functional; details: CECT 2802, 72 h, read-out: DIZ; summary of the method: as §2
Micrococcus luteus [19] = experiment: Antibacterial activity against Sarcina lutea ATCC 9341 at 2 mg/ml after 24 hrs by agar diffusion test; format: functional, organism-based; summary of the method: as §1
Escherichia coli [20] = experiment: Antibacterial activity against Escherichia coli ATCC 8739 at 50 mg/ml after 24 hrs by agar diffusion test; format: functional; details: ATCC 8739, 24 h, read-out: DIZ; summary of the method: as §1
Bacillus mycoides [21] = experiment: Antibacterial activity against Bacillus mycoides DSMZ 274 at 2 mg/ml after 24 hrs by agar diffusion test; format: functional, organism-based; summary of the method: as §1
Micrococcus luteus [22] = experiment: Antibacterial activity against Sarcina lutea ATCC 9341 at 50 mg/ml after 24 hrs by agar diffusion test; format: functional; details: ATCC 9341, 24 h, read-out: DIZ; summary of the method: as §3
Saccharomyces cerevisiae [23] = experiment: Antifungal activity against Saccharomyces cerevisiae ATCC 9763 at 50 mg/ml after 72 hrs by agar diffusion test; format: functional; details: ATCC 9763, 72 h, read-out: DIZ; summary of the method: as §2
Acinetobacter johnsonii [24] = experiment: Antibacterial activity against Acinetobacter johnsonii ATCC 17909 assessed as concentration required to produce >11 mm of zone of inhibition after 24 hrs by agar diffusion test; format: functional; summary of the method: as §1
Candida tropicalis [25] = experiment: Antifungal activity against Candida tropicalis ATCC 20336 assessed as concentration required to produce >11 mm of zone of inhibition after 72 hrs by agar diffusion test; format: functional; summary of the method: as §2
Staphylococcus aureus [26] = experiment: Antibacterial activity against Staphylococcus aureus NRRL B 313 at 50 mg/ml after 24 hrs by agar diffusion test; format: functional; details: NRRL B 313, 24 h, read-out: DIZ; summary of the method: as §3
Bacillus [27] = experiment: Antibacterial activity against Bacillus idosus B 241 at 2 mg/ml after 24 hrs by agar diffusion test; format: functional, organism-based; summary of the method: as §1
Micrococcus luteus [28] = experiment: Antibacterial activity against Micrococcus luteus ATCC 9631 at 50 mg/ml after 24 hrs by agar diffusion test; format: functional; details: ATCC 9631, 24 h, read-out: DIZ; summary of the method: as §1
Bacillus [29] = experiment: Antibacterial activity against Bacillus idosus B 241 assessed as concentration required to produce >11 mm of zone of inhibition after 24 hrs by agar diffusion test; format: functional; summary of the method: as §1
Micrococcus luteus [30] = experiment: Antibacterial activity against Micrococcus luteus ATCC 9631 at 2 mg/ml after 24 hrs by agar diffusion test; format: functional, organism-based; summary of the method: as §1
[31] = test system: Mycobacterium tuberculosis; experiment: Antimycobacterial activity against Mycobacterium tuberculosis H37Rv after 45 days; format: functional
Summary of the method: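 Canetti proportion method. Compound in DMSO is added to Löwenstein–Jensen egg medium before coagulation (30 min, 85 °C), tested at three levels plus a lower one where needed. Tubes are inoculated with H37Rv at 10⁵ cells/ml and incubated 45 days at 37 °C. Colony counts versus drug-free control give percentage inhibition.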

Bacillus cereus [32] = experiment: Antibacterial activity against Bacillus cereus ATCC 11778 at 2 mg/ml after 24 hrs by agar diffusion test; format: functional, organism-based; summary of the method: as §1
Bacillus mycoides [33] = experiment: Antibacterial activity against Bacillus mycoides DSMZ 274 at 50 mg/ml after 24 hrs by agar diffusion test; format: functional; details: DSMZ 274, 24 h, read-out: DIZ; summary of the method: as §1
Acinetobacter johnsonii [34] = experiment: Antibacterial activity against Acinetobacter johnsonii ATCC 17909 at 2 mg/ml after 24 hrs by agar diffusion test; format: functional; summary of the method: as §1
Micrococcus luteus [35] = experiment: Antibacterial activity against Micrococcus luteus ATCC 9631 assessed as concentration required to produce >11 mm of zone of inhibition after 24 hrs by agar diffusion test; format: functional; summary of the method: as §1
Escherichia coli [36] = experiment: Antibacterial activity against Escherichia coli ATCC 8739 at 2 mg/ml after 24 hrs by agar diffusion test; format: functional, organism-based; summary of the method: as §1
Bacillus mycoides [37] = experiment: Antibacterial activity against Bacillus mycoides DSMZ 274 assessed as concentration required to produce >11 mm of zone of inhibition after 24 hrs by agar diffusion test; format: functional; summary of the method: as §1
Priestia megaterium [38] = experiment: Antibacterial activity against Bacillus megaterium NRRL 1353895 at 2 mg/ml after 24 hrs by agar diffusion test; format: functional, organism-based; summary of the method: as §1
Bacillus cereus [39] = experiment: Antibacterial activity against Bacillus cereus ATCC 11778 at 50 mg/ml after 24 hrs by agar diffusion test; format: functional; details: ATCC 11778, 24 h, read-out: DIZ; summary of the method: as §1
Escherichia coli [40] = experiment: Antibacterial activity against Escherichia coli ATCC 8739 assessed as concentration required to produce >11 mm of zone of inhibition after 24 hrs by agar diffusion test; format: functional; summary of the method: as §1

Structure (SMILES)	zone of inhibition at 50000 µg/mL (Bacillus [1]) [mm]	Activity (Saccharomyces cerevisiae [2]) [mg/mL]	diameter of the inhibition zone (DIZ) (Penicillium chrysogenum [3])	zone of inhibition at 50000 µg/mL (Candida tropicalis [4]) [mm]	Activity (Staphylococcus aureus [6]) [mg/mL]	zone of inhibition at 50000 µg/mL (Bacillus subtilis [7]) [mm]	Activity (Priestia megaterium [8]) [mg/mL]	Activity (Bacillus cereus [9]) [mg/mL]	diameter of the inhibition zone (DIZ) (Candida tropicalis [10])	Activity (Bacillus subtilis [11]) [mg/mL]	diameter of the inhibition zone (DIZ) (Saccharomyces cerevisiae [12])	diameter of the inhibition zone (DIZ) (Bacillus subtilis [14])	diameter of the inhibition zone (DIZ) (Staphylococcus aureus [15])	zone of inhibition at 50000 µg/mL (Priestia megaterium [16]) [mm]	zone of inhibition at 50000 µg/mL (Acinetobacter johnsonii [17]) [mm]	zone of inhibition at 50000 µg/mL (Penicillium chrysogenum [18]) [mm]	diameter of the inhibition zone (DIZ) (Micrococcus luteus [19])	zone of inhibition at 50000 µg/mL (Escherichia coli [20]) [mm]	diameter of the inhibition zone (DIZ) (Bacillus mycoides [21])	zone of inhibition at 50000 µg/mL (Micrococcus luteus [22]) [mm]	further results
CC[C@H](CO)NCc1c2ccccc2cc2ccccc12	19	0.0125	inactive	31	0.03	18	0.6	0.3	inactive	0.3	inactive	inactive	inactive	20	17	16	inactive	12	inactive	18	Activity (Penicillium chrysogenum [5]): 0.06 mg/mL; Activity (Micrococcus luteus [13]): 0.3 mg/mL; zone of inhibition at 50000 µg/mL (Saccharomyces cerevisiae [23]): 32 mm; Activity (Acinetobacter johnsonii [24]): 0.6 mg/mL; Activity (Candida tropicalis [25]): 0.0125 mg/mL; zone of inhibition at 50000 µg/mL (Staphylococcus aureus [26]): 19 mm; diameter of the inhibition zone (DIZ) (Bacillus [27]): inactive; zone of inhibition at 50000 µg/mL (Micrococcus luteus [28]): 19 mm; Activity (Bacillus [29]): 1.25 mg/mL; diameter of the inhibition zone (DIZ) (Micrococcus luteus [30]): inactive; MIC [31]: 17.9 µM (≈ 5 µg/mL); diameter of the inhibition zone (DIZ) (Bacillus cereus [32]): inactive; zone of inhibition at 50000 µg/mL (Bacillus mycoides [33]): 20 mm; diameter of the inhibition zone (DIZ) (Acinetobacter johnsonii [34]): inactive; Activity (Micrococcus luteus [35]): 0.3 mg/mL; diameter of the inhibition zone (DIZ) (Escherichia coli [36]): inactive; Activity (Bacillus mycoides [37]): 0.6 mg/mL; diameter of the inhibition zone (DIZ) (Priestia megaterium [38]): inactive; zone of inhibition at 50000 µg/mL (Bacillus cereus [39]): 19 mm
CC[C@H](CO)NCc1ccc2c(c1)Cc1ccccc1-2	17	1.25	inactive	21	1.25	18	1.25	1.25	inactive	1.25	inactive	inactive	inactive	16	17	30	inactive	16	inactive	18	zone of inhibition at 50000 µg/mL (Saccharomyces cerevisiae [23]): 20 mm; Activity (Acinetobacter johnsonii [24]): 1.25 mg/mL; Activity (Candida tropicalis [25]): 0.06 mg/mL; Activity (Escherichia coli [40]): 1.25 mg/mL; zone of inhibition at 50000 µg/mL (Staphylococcus aureus [26]): 17 mm; diameter of the inhibition zone (DIZ) (Bacillus [27]): inactive; zone of inhibition at 50000 µg/mL (Micrococcus luteus [28]): 16 mm; Activity (Bacillus [29]): 0.6 mg/mL; diameter of the inhibition zone (DIZ) (Micrococcus luteus [30]): inactive; MIC [31]: 18.7 µM (≈ 5.01 µg/mL); diameter of the inhibition zone (DIZ) (Bacillus cereus [32]): inactive; zone of inhibition at 50000 µg/mL (Bacillus mycoides [33]): 20 mm; diameter of the inhibition zone (DIZ) (Acinetobacter johnsonii [34]): inactive; diameter of the inhibition zone (DIZ) (Escherichia coli [36]): inactive; Activity (Bacillus mycoides [37]): 1.25 mg/mL; diameter of the inhibition zone (DIZ) (Priestia megaterium [38]): inactive; zone of inhibition at 50000 µg/mL (Bacillus cereus [39]): 16 mm
